pKi: −log10 of the molar value.
Experiments:
PC-3 = assay: Cytotoxicity against human PC3 cells at 10^-4 M after 48 hrs by SRB assay; assay type: functional; details: PC-3, 48 h, read-out: GI
Summary of the method: (§1)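 Second-stage screen in the 60-cell-line human tumor panel at NCI, over a 5-log range (100, 10, 1, 0.1, 0.01 micromolar). Cells were exposed to drug for 48 h and growth was estimated with a sulforhodamine B protein stain. The value is percent growth inhibition at each concentration.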

M14 = assay: Cytotoxicity against human M14 cells at 10^-4 M after 48 hrs by SRB assay; assay type: functional; details: M14, 48 h, read-out: GI
Summary of the method: (§2)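 Run in the NCI 60-cell-line screen after a three-line prescreen. Cells got a 48 h drug exposure; viability/growth was estimated with the sulforhodamine B protein assay. Growth inhibition (I%) was recorded at 100, 10, 1, 0.1 and 0.01 micromolar. Percent growth is relative to untreated control cells, and negative values indicate cell kill.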

IGROV-1 = assay: Cytotoxicity against human IGROV1 cells at 10^-4 M after 48 hrs by SRB assay; assay type: functional; details: IGROV-1, 48 h, read-out: GI
Summary of the method: (§3)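 Run by NCI on its 60-line human tumor cell panel, after a three-cell-line prescreen. Cells were exposed to drug for 48 h over a 5-log range: 100, 10, 1, 0.1 and 0.01 micromolar. Growth was estimated by sulforhodamine B (SRB) protein staining. Percent growth inhibition (I%) was recorded at each concentration relative to untreated control cells.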

UACC-62 = assay: Cytotoxicity against human UACC62 cells at 10^-4 M after 48 hrs by SRB assay; assay type: functional; details: UACC-62, 48 h, read-out: GI; summary of the method: as §1
[1] = Cytotoxicity against human UO31 cells at 10^-4 M after 48 hrs by SRB assay; assay type: functional; details: UO-31, 48 h, read-out: GI; summary of the method: as §1
SK-MEL-2 = assay: Cytotoxicity against human SK-MEL-2 cells at 10^-4 M after 48 hrs by SRB assay; assay type: functional; details: SK-MEL-2, 48 h, read-out: GI; summary of the method: as §1
[2] = Cytotoxicity against human EKVX cells at 10^-4 M after 48 hrs by SRB assay; assay type: functional; details: read-out: GI; summary of the method: as §3
OVCAR-8 = assay: Cytotoxicity against human OVCAR8 cells at 10^-4 M after 48 hrs by SRB assay; assay type: functional; details: OVCAR-8, 48 h, read-out: GI; summary of the method: as §1
ACHN = assay: Cytotoxicity against human ACHN cells at 10^-4 M after 48 hrs by SRB assay; assay type: functional; details: read-out: GI; summary of the method: as §3
RPMI-8226 = assay: Cytotoxicity against human RPMI8226 cells at 10^-4 M after 48 hrs by SRB assay; assay type: functional; details: RPMI-8226, 48 h, read-out: GI; summary of the method: as §1
SNB-75 = assay: Cytotoxicity against human SNB75 cells at 10^-4 M after 48 hrs by SRB assay; assay type: functional; details: SNB-75, 48 h, read-out: GI; summary of the method: as §1
DU-145 = assay: Cytotoxicity against human DU145 cells at 10^-4 M after 48 hrs by SRB assay; assay type: functional; details: DU-145, 48 h, read-out: GI; summary of the method: as §3
MDA-MB-231 = assay: Cytotoxicity against human MDA-MB-231 cells at 10^-4 M after 48 hrs by SRB assay; assay type: functional; details: MDA-MB-231, 48 h, read-out: GI; summary of the method: as §2
Malme-3M = assay: Cytotoxicity against human MALME-3M cells at 10^-4 M after 48 hrs by SRB assay; assay type: functional; details: read-out: GI; summary of the method: as §2
U-251 = assay: Cytotoxicity against human U251 cells at 10^-4 M after 48 hrs by SRB assay; assay type: functional; details: U-251, 48 h, read-out: GI; summary of the method: as §1
HOP-92 = assay: Cytotoxicity against human HOP92 cells at 10^-4 M after 48 hrs by SRB assay; assay type: functional; details: HOP-92, 48 h, read-out: GI; summary of the method: as §3
TK-10 = assay: Cytotoxicity against human TK10 cells at 10^-4 M after 48 hrs by SRB assay; assay type: functional; details: TK-10, 48 h, read-out: GI; summary of the method: as §1
SF-268 = assay: Cytotoxicity against human SF268 cells at 10^-4 M after 48 hrs by SRB assay; assay type: functional; details: SF-268, 48 h, read-out: GI; summary of the method: as §1
HCT-116 = assay: Cytotoxicity against human HCT116 cells at 10^-4 M after 48 hrs by SRB assay; assay type: functional; details: HCT-116, 48 h, read-out: GI; summary of the method: as §3
MOLT-4 = assay: Cytotoxicity against human MOLT4 cells at 10^-4 M after 48 hrs by SRB assay; assay type: functional; details: MOLT-4, 48 h, read-out: GI; summary of the method: as §2
CCRF-CEM = assay: Cytotoxicity against human CCRF-CEM cells at 10^-4 M after 48 hrs by SRB assay; assay type: functional; details: read-out: GI; summary of the method: as §3
MCF7 [3] = assay: Cytotoxicity against human MCF7 cells assessed as cell growth at 10^-4 M after 48 hrs by alamar blue assay relative to untreated control; assay type: functional; details: MCF7, 48 h, read-out: Activity
Summary of the method: (§4)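 Three-cell-line prescreen. Each line was inoculated and preincubated on a microtiter plate, then the agent was added at a single concentration (10^-4 or 10^-5 M) and incubated 48 h. Endpoint was measured with alamar blue, and growth is reported as a percentage of untreated control cells.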

NCI-H460 = assay: Cytotoxicity against human NCI-H460 cells assessed as cell growth at 10^-4 M after 48 hrs by alamar blue assay relative to untreated control; assay type: functional; details: NCI-H460, 48 h, read-out: Activity; summary of the method: as §4
SW-620 = assay: Cytotoxicity against human SW620 cells at 10^-4 M after 48 hrs by SRB assay; assay type: functional; details: SW-620, 48 h, read-out: GI; summary of the method: as §1
SK-MEL-5 = assay: Cytotoxicity against human SK-MEL-5 cells at 10^-4 M after 48 hrs by SRB assay; assay type: functional; details: SK-MEL-5, 48 h, read-out: GI; summary of the method: as §1
NCI/ADR-RES = assay: Cytotoxicity against human NCI/ADR-RES cells at 10^-4 M after 48 hrs by SRB assay; assay type: functional; details: read-out: GI; summary of the method: as §2
[4] = Cytotoxicity against human OVCAR5 cells at 10^-4 M after 48 hrs by SRB assay; assay type: functional; details: OVCAR-5, 48 h, read-out: GI; summary of the method: as §1
T47D = assay: Cytotoxicity against human T47D cells at 10^-4 M after 48 hrs by SRB assay; assay type: functional; details: read-out: GI; summary of the method: as §1
BT-549 = assay: Cytotoxicity against human BT549 cells at 10^-4 M after 48 hrs by SRB assay; assay type: functional; details: BT-549, 48 h, read-out: GI; summary of the method: as §3
OVCAR-3 = assay: Cytotoxicity against human OVCAR3 cells at 10^-4 M after 48 hrs by SRB assay; assay type: functional; details: OVCAR-3, 48 h, read-out: GI; summary of the method: as §2
Dihydrofolate reductase = target: T1, Dihydrofolate reductase (Homo sapiens, UniProt P00374); assay: Competitive inhibition of human dihydrofolate reductase by spectrophotometry
T1 sequence (P00374 whole entry): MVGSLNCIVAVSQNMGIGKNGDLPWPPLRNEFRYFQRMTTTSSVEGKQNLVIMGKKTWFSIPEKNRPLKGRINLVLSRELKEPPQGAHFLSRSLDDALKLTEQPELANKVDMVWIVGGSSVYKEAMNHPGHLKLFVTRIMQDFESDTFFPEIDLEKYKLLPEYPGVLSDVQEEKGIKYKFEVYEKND

MCF7 [5] = assay: Cytotoxicity against human MCF7 cells at 10^-4 M after 48 hrs by SRB assay; assay type: functional; details: MCF7, 48 h, read-out: GI; summary of the method: as §2
K562 = assay: Cytotoxicity against human K562 cells at 10^-4 M after 48 hrs by SRB assay; assay type: functional; details: K562, 48 h, read-out: GI; summary of the method: as §2

Row | Compound | inhibition of growth at 100 µM (PC-3) | inhibition of growth at 100 µM (M14) | inhibition of growth at 100 µM (IGROV-1) | inhibition of growth at 100 µM (UACC-62) | inhibition of growth at 100 µM [1] | inhibition of growth at 100 µM (SK-MEL-2) | inhibition of growth at 100 µM [2] | inhibition of growth at 100 µM (OVCAR-8) | inhibition of growth at 100 µM (ACHN) | inhibition of growth at 100 µM (RPMI-8226) | inhibition of growth at 100 µM (SNB-75) | inhibition of growth at 100 µM (DU-145) | inhibition of growth at 100 µM (MDA-MB-231) | inhibition of growth at 100 µM (Malme-3M) | inhibition of growth at 100 µM (U-251) | inhibition of growth at 100 µM (HOP-92) | inhibition of growth at 100 µM (TK-10) | inhibition of growth at 100 µM (SF-268) | inhibition of growth at 100 µM (HCT-116) | inhibition of growth at 100 µM (MOLT-4) | also measured
1 | C#CCN(Cc1nc2cc(C(F)(F)F)ccc2nc1-c1ccccc1)c1ccc(C)cc1 | 58% | 186% | 79% | 188% | 167% | 136% | 56% | 77% | 193% | 44% | 180% | 40% | 163% | 160% | 181% | 93% | 181% | 76% | 189% | 85% | inhibition of growth at 100 µM (CCRF-CEM): < 40%; growth at 100 µM (MCF7 [3]): 58%; growth at 100 µM (NCI-H460): 17%; inhibition of growth at 100 µM (SW-620): 79%; inhibition of growth at 100 µM (SK-MEL-5): 158%; inhibition of growth at 100 µM (NCI/ADR-RES): 195%; inhibition of growth at 100 µM [4]: 200%; inhibition of growth at 100 µM (T47D): 172%; inhibition of growth at 100 µM (BT-549): 104%; inhibition of growth at 100 µM (OVCAR-3): 164%; pKi (Dihydrofolate reductase): 5.22; inhibition of growth at 100 µM (MCF7 [5]): 84%
2 | C#CCN(Cc1nc2cc(C(F)(F)F)ccc2nc1-c1ccccc1)c1ccc(OC(F)(F)F)cc1 | 77% | 76% | 81% | 64% | 70% | < 40% | 89% | 57% | 65% | 88% | < 40% | 75% | 81% | < 40% | 70% | 109% | 64% | 63% | 99% | 79% | inhibition of growth at 100 µM (K562): 78%; growth at 100 µM (MCF7 [3]): 17%; growth at 100 µM (NCI-H460): 7%; inhibition of growth at 100 µM (SW-620): 75%; inhibition of growth at 100 µM (SK-MEL-5): 86%; inhibition of growth at 100 µM (NCI/ADR-RES): < 40%; inhibition of growth at 100 µM [4]: < 40%; inhibition of growth at 100 µM (T47D): 70%; inhibition of growth at 100 µM (BT-549): 86%; inhibition of growth at 100 µM (OVCAR-3): 88%; pKi (Dihydrofolate reductase): 5.40; inhibition of growth at 100 µM (MCF7 [5]): 79%

Source: ChEMBL document CHEMBL3120154, “2-[N-Alkyl(R-phenyl)-aminomethyl]-3-phenyl-7-trifluoromethylquinoxalines as anticancer agents inhibitors of folate enzymes” (Eur J Med Chem, 2014)
